The values below come from ChEMBL document CHEMBL5370602, “Structure-Based Design of a Lead Compound Derived from Natural Schweinfurthins with Antitumor Properties That Target Oxysterol-Binding Protein” (J Med Chem, 2023).

Data set [1] deals with T1, Oxysterol-binding protein 1 (Homo sapiens, UniProt P22059).
T1 sequence (P22059 whole entry): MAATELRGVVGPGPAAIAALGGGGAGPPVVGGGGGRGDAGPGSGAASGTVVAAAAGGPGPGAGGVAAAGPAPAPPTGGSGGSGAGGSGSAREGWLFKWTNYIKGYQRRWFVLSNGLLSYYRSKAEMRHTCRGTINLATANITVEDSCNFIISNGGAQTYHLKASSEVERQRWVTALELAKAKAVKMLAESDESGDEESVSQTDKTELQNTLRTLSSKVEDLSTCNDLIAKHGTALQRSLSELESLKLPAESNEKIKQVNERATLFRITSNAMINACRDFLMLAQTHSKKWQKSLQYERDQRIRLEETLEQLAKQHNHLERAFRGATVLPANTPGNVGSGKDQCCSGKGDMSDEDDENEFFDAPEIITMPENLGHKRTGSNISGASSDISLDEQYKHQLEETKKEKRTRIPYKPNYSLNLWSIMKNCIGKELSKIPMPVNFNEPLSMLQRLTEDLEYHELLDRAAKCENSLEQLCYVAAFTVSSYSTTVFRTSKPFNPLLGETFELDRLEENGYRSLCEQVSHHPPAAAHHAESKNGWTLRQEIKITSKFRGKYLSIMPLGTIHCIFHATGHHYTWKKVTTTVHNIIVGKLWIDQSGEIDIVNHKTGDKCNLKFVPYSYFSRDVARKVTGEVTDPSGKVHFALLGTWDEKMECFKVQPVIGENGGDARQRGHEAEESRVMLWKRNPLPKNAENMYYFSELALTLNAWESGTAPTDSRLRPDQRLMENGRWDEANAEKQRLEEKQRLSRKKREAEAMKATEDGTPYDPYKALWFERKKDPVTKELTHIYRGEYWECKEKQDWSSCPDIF
Nature of the data set: Inhibition of human C-terminal 6-His tagged OSBP ORD domain (401 to 807 residues) expressed in baculovirus-infected Sf9 cells assessed as reduction in DHE transfer from liposome (Le mimicking ER) to liposome (Lg mimicking golgi) with compound by FRET assay. In a few lines:
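Purified human OSBP ORD (401-807, C-terminal 6×His) from baculovirus-infected Sf9 cells, used in a DHE sterol transfer fluorescence assay. Signal corrected for compound fluorescence. Kinetics fitted linearly or by ΔF = ΔFmax(1 − e^−kt) to give apparent k, which was plotted against compound concentration. Ki from a quadratic (tight binders) or hyperbolic equation, three independent experiments.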

The nature of data set [2]: Metabolic stability in mouse liver microsomes assessed as compound remaining at 2.5 uM and measured after 45 mins in presence of NADPH by LC-MS/MS analysis. Format: ADME, Microsome. The note with it: read-out: Stability. On the technique in general: Liver microsomes are vesicles of endoplasmic reticulum, rich in cytochrome P450 enzymes.
The next data set deals with A549. Nature of the data set: Antiproliferative activity against human A549 cells assessed as inhibition of cell proliferation incubated for 72 hrs by CellTiter-Glo luminescent assay. As to conditions: A549, 72 h. The format is functional, cell-based. The method, boiled down:
(§1)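 A549 in RPMI 1640 and U-87MG in DMEM, each with 10% FCS and 1% glutamine, at 37 °C and 5% CO₂. Cells seeded at 3000/well, dosed the next day, treated 72 h. Viability read by CellTiter-Glo luminescence with DMSO-treated cells set to 100%. IC50 taken from survival curves over three independent experiments.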
(In ATP-based viability assays light output follows the ATP content of the culture.)

A short description of data set [3]: Antitumor activity in high alert medicated patient derived human GBM1 cells xenografted in immunodeficient nude mouse model assessed as change in tumor volume at 50 mg/kg,ip QD cotreatment with Temozolomide at 42 mg/kg,po QD and measured after 11 days relative to control. Format: functional. The note with it: time 11 day. In a few lines:
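Female athymic nude mice bearing subcutaneous GBM1-HAM PDX fragments (20 mm³); treatment began day 11 post-implant at tumour volumes 75-196 mm³, 10 per group. Compound i.p. daily in cyclodextrin vehicle (17 days alone, 27 days in combination); temozolomide 42 mg/kg p.o. daily for 5 days in PBS/glucose/Tween 80. Calliper volumes three times weekly; body weight and clinical signs monitored.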

The target in data set [4] is T2, Oxysterol-binding protein 1 (Homo sapiens) (UniProt P22059).
T2 sequence (whole entry): T1 sequence (P22059 whole entry)
Nature of the data set: Inhibition of human OSBP in human hTERT-RPE1 cells assessed as increase in OSBP recruitment at TGN and measured after 4 hrs by confocal microscopy. Format: cell-based.

Data set [5] concerns U-87 MG. Nature of the data set: Antiproliferative activity against human U-87 MG cells assessed as inhibition of cell proliferation incubated for 72 hrs by CellTiter-Glo luminescent assay. The format is functional, cell-based, U-87MG ATCC. The method, boiled down:
as §1

The subject of data set [6] is U-87 MG. Nature of the data set: Induction of autophagy in human U-87 MG cells assessed as increase in LC3II expression at 0.05 to 1 uM incubated for 48 hrs by Western blot analysis. The note with it: U-87MG ATCC. Format: functional, cell-based. The method, boiled down: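 U-87 MG cells cultured two days, then exposed 48 h to increasing doses. Lysed in RIPA with protease inhibitors; 5 µg protein run on 4-20% SDS gels and transferred to PVDF. Probed for phospho/total AKT, S6, S6K, P62 and LC3, detected by ECL. Band intensities normalized to β-actin.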
A general note: A western blot detects proteins with antibodies after separation by electrophoresis.

Active and inactive are the calls of the source. No cut-off for these calls is given here.

Turning to `CC1(C)CCc2c(O)cc(/C=C/c3cc(O)c4c(c3)C[C@@H]3C(C)(C)[C@H](OC=O)CC[C@@]3(C)O4)cc2O1`, the inhibition constant (Ki) in data set [1] came out at 1070 nM. Also, the remaining at 0.75 h, 2.5 µM in data set [2] worked out at 5.3%. The values for the IC50 in the data set on A549 and in the data set with U-87 MG [5] were 733 nM and 12.4 nM, respectively. Besides, the Activity is 329.18% in data set [3] and “Dose-Dependent Effect” in the data set on U-87 MG [6]. In data set [4], the inhibition entry is “inactive”.

What is called Ki is a dissociation constant, usually derived from enzyme kinetics or from competition with a known ligand. The term IC50 denotes the concentration that gives 50% inhibition.
